{"data": "Assay results gathered from unrelated publications", "Oprm1": "Mu-type opioid receptor (Oprm1, Mus musculus, UniProt P42866)", "SIGMAR1": "Sigma non-opioid intracellular receptor 1 (SIGMAR1, Homo sapiens, UniProt Q99720)", "HTR2A": "5-hydroxytryptamine receptor 2A (HTR2A, Homo sapiens, UniProt P28223)", "note": "Each line is one published result; the experiments were not run side by side."}
{"SMILES": "COC(=O)/C=C/C(=O)N[C@@H]1CC[C@@]2(O)[C@H]3Cc4ccc(O)c5c4[C@@]2(CCN3CC2CC2)[C@H]1O5", "target": "Kappa-type opioid receptor (OPRK1, Homo sapiens, UniProt P41145, E297K)", "test": "ligand displacement, radioligand", "conditions": "cell membranes", "quantity": "IC50", "value": "0.00429 µM"}
{"SMILES": "O=C(N[C@@H]1C=C[C@@]2(O)[C@H]3Cc4ccc(O)c5c4[C@@]2(CCN3CC2CC2)[C@H]1O5)c1c[nH]c2cnccc12", "target": "Oprm1", "test": "ligand displacement, radioligand", "quantity": "Ki", "value": "0.56 nM"}
{"SMILES": "CN[C@@H](C)[C@@H](O)c1ccccc1", "target": "SIGMAR1", "test": "ligand displacement, radioligand", "quantity": "Ki", "value": "> 10000 nM"}
{"SMILES": "NCCc1c[nH]c2ccc(Cl)cc12", "target": "HTR2A", "test": "ligand displacement, radioligand", "quantity": "Ki", "value": "889 nM"}
{"SMILES": "N#Cc1ccccc1-c1cc(-c2ccccn2)cn(-c2ccccc2)c1=O", "target": "Glutamate receptor ionotropic, kainate 2 (Grik2, Rattus norvegicus, UniProt P42260)", "test": "ion current, patch clamp", "quantity": "IC50", "value": "58 µM"}
{"SMILES": "O=[N+]([O-])c1cn2c(n1)OC[C@@H](OCc1ccc(OC(F)(F)F)cc1)C2", "target": "ddn (Mycobacterium tuberculosis, UniProt P9WP15)", "test": "binding, fluorescence", "quantity": "Kd", "value": "13.9 µM"}
{"SMILES": "O=C(N[C@H]1C=C[C@@]2(O)[C@H]3Cc4ccc(O)c5c4[C@@]2(CCN3CC2CC2)[C@H]1O5)c1n[nH]c2ccccc12", "target": "Oprm1", "test": "ligand displacement, radioligand", "quantity": "Ki", "value": "0.33 nM"}
{"SMILES": "CN1CC[C@@]23CCCC[C@@H]2[C@@H]1Cc1ccc(O)cc13", "target": "SIGMAR1", "test": "ligand displacement, radioligand", "quantity": "Ki", "value": "2670 nM"}
{"SMILES": "O=C(N[C@@H]1C=C[C@@]2(O)[C@H]3Cc4ccc(O)c5c4[C@@]2(CCN3CC2CC2)[C@H]1O5)c1c[nH]c2cccnc12", "target": "Oprm1", "test": "ligand displacement, radioligand", "quantity": "Ki", "value": "0.41 nM"}
{"SMILES": "NCCc1c[nH]c2cc(F)ccc12", "target": "HTR2A", "test": "ligand displacement, radioligand", "quantity": "Ki", "value": "606 nM"}
